Test results from ChEMBL document CHEMBL2331506, “Design, synthesis, antiviral and cytostatic evaluation of novel isoxazolidine nucleotide analogues with a carbamoyl linker” (Bioorg Med Chem, 2013).
Active and inactive are the calls of the source. The rule behind the calls is not given here.

Legend:
MDCK = assay: Cytotoxicity against dog MDCK cells assessed as alteration of cell morphology up to 100 uM by microscopic analysis; format: cell-based, Canis lupus familiaris
How it was run: (§1)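 Uninfected host-cell cultures were exposed to compound and examined by microscopy. Cytotoxicity was expressed as the minimum cytotoxic concentration (MCC) causing a microscopically detectable alteration of normal cell morphology.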

[1] = test system: Respiratory syncytial virus; assay: Antiviral activity against Respiratory syncytial virus long infected in human HeLa cells assessed as reduction of virus-induced cytopathogenicity at 250 uM; format: functional, organism-based
How it was run: (§2)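 Confluent monolayers (HEL fibroblasts, Vero, or HeLa cells as listed) were infected with 100 CCID50 of virus in the presence of varying compound concentrations. Virus-induced cytopathicity or plaque formation was scored once cytopathicity was complete in untreated infected controls. EC50 was taken as the concentration reducing cytopathogenicity or plaque formation by 50%.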

Human respirovirus 3 = assay: Antiviral activity against Parainfluenza virus 3 infected in african green monkey Vero cells assessed as reduction of virus-induced cytopathogenicity at 250 uM; format: functional, organism-based; how it was run: as §2
Human alphaherpesvirus 1 [2] = assay: Antiviral activity against Herpes simplex virus 1 KOS infected in human HEL cells assessed as reduction of virus-induced cytopathogenicity at 250 uM; format: functional, organism-based; how it was run: as §2
[3] = Cytotoxicity against cat CRFK cells assessed as alteration of cell morphology up to 100 uM by microscopic analysis; format: cell-based, Felis catus; how it was run: as §1
Feline coronavirus = assay: Antiviral activity against Feline coronavirus infected in cat CRFK cells assessed as reduction of virus-induced cytopathogenicity at 250 uM; format: functional, organism-based
Influenza A virus [4] = assay: Antiviral activity against Influenza A virus H1N1 infected in dog MDCK cells assessed as reduction of virus-induced cytopathogenicity at 250 uM; format: functional, organism-based
How it was run: (§3)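 Confluent cell monolayers were infected with 100 CCID50 of virus while exposed to varying compound concentrations. Cytopathicity was scored once it was complete in untreated infected controls. EC50 was taken as the concentration that reduced virus-induced cytopathogenicity by 50%.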

[5] = test system: Vesicular stomatitis virus; assay: Antiviral activity against Vesicular stomatitis virus infected in human HeLa cells assessed as reduction of virus-induced cytopathogenicity at 250 uM; format: functional, organism-based; how it was run: as §3
[6] = test system: Human immunodeficiency virus 1; assay: Antiviral activity against Human immunodeficiency virus 1 3B infected in human CEM cells assessed as reduction of virus-induced giant cell formation at 250 uM after 4 to 5 days; format: functional, organism-based; settings: CCRF-CEM
How it was run: (§4)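 CEM cells at 3 × 10^5 cells/mL were infected with HIV at 100 CCID50 per mL in the presence of compound dilutions. They were held 4–5 days at 37 °C in humidified CO2. Syncytium (giant cell) formation was scored microscopically, and EC50 was taken as the concentration inhibiting giant cell formation by 50%.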

[7] = test system: Human immunodeficiency virus 2; assay: Antiviral activity against Human immunodeficiency virus 2 ROD infected in human CEM cells assessed as reduction of virus-induced giant cell formation at 250 uM after 4 to 5 days; format: functional, organism-based; settings: CCRF-CEM; how it was run: as §4
Felid alphaherpesvirus 1 = assay: Antiviral activity against Feline herpes virus infected in cat CRFK cells assessed as reduction of virus-induced cytopathogenicity at 250 uM; format: functional, organism-based
Vero = assay: Cytotoxicity against african green monkey Vero cells assessed as alteration of cell morphology up to 100 uM by microscopic analysis; format: cell-based; settings: chlorocebus sabaeus; how it was run: as §1
[8] = test system: Mammalian orthoreovirus 1; assay: Antiviral activity against Reovirus 1 infected in african green monkey Vero cells assessed as reduction of virus-induced cytopathogenicity at 250 uM; format: functional, organism-based; how it was run: as §2
HeLa = assay: Cytotoxicity against human HeLa cells assessed as alteration of cell morphology up to 100 uM by microscopic analysis; format: cell-based; how it was run: as §1
HEL = assay: Cytotoxicity against human HEL cells assessed as alteration of cell morphology up to 100 uM by microscopic analysis; format: cell-based; how it was run: as §1
Sindbis virus = assay: Antiviral activity against Sindbis virus infected in african green monkey Vero cells assessed as reduction of virus-induced cytopathogenicity at 250 uM; format: functional, organism-based; how it was run: as §2
Influenza A virus [9] = assay: Antiviral activity against Influenza A virus H3N2 infected in dog MDCK cells assessed as reduction of virus-induced cytopathogenicity at 250 uM; format: functional, organism-based; how it was run: as §3
Punta Toro virus = assay: Antiviral activity against Punta Toro virus infected in african green monkey Vero cells assessed as reduction of virus-induced cytopathogenicity at 250 uM; format: functional, organism-based; how it was run: as §2
Coxsackievirus B4 = assay: Antiviral activity against Coxsackievirus B4 infected in african green monkey Vero cells assessed as reduction of virus-induced cytopathogenicity at 250 uM; format: functional, organism-based; how it was run: as §2
Influenza B virus = assay: Antiviral activity against Influenza B virus infected in dog MDCK cells assessed as reduction of virus-induced cytopathogenicity at 250 uM; format: functional, organism-based; how it was run: as §3
Human alphaherpesvirus 2 = assay: Antiviral activity against Herpes simplex virus 2 G infected in human HEL cells assessed as reduction of virus-induced cytopathogenicity at 250 uM; format: functional, organism-based; settings: strain G; how it was run: as §2
[10] = test system: Vesicular stomatitis virus; assay: Antiviral activity against Vesicular stomatitis virus infected in human HEL cells assessed as reduction of virus-induced cytopathogenicity at 250 uM; format: functional, organism-based; how it was run: as §3
Human alphaherpesvirus 1 [11] = assay: Antiviral activity against thymidine kinase-deficient, ACV-resistant Herpes simplex virus 1 KOS infected in human HEL cells assessed as reduction of virus-induced cytopathogenicity at 250 uM; format: functional, organism-based; how it was run: as §3

Structure (SMILES)	Activity (MDCK)	inhibition [1]	inhibition (Human respirovirus 3)	inhibition (Human alphaherpesvirus 1 [2])	Activity [3]	inhibition (Feline coronavirus)	inhibition (Influenza A virus [4])	inhibition [5]	inhibition [6]	inhibition [7]	inhibition (Felid alphaherpesvirus 1)	Activity (Vero)	inhibition [8]	Activity (HeLa)	Activity (HEL)	inhibition (Sindbis virus)	inhibition (Influenza A virus [9])	inhibition (Punta Toro virus)	inhibition (Coxsackievirus B4)	inhibition (Influenza B virus)	also measured
CCOP(=O)(OCC)[C@@H]1C[C@H](C(=O)Nc2ccccc2Cl)ON1C (mixture of isomers)	Non-toxic	inactive	inactive	inactive	Non-toxic	inactive	inactive	inactive	inactive	inactive	inactive	Non-toxic	inactive	Non-toxic	Non-toxic	inactive	inactive	inactive	inactive	inactive	inhibition (Human alphaherpesvirus 2): inactive; inhibition [10]: inactive; inhibition (Human alphaherpesvirus 1 [11]): inactive
CCOP(=O)(OCC)[C@@H]1C[C@H](C(=O)Nc2ccc(OC)c(OC)c2)ON1C (mixture of isomers)	Non-toxic	inactive	inactive	inactive	Non-toxic	inactive	inactive	inactive	inactive	inactive	inactive	Non-toxic	inactive	Non-toxic	Non-toxic	inactive	inactive	inactive	inactive	inactive	inhibition (Human alphaherpesvirus 2): inactive; inhibition [10]: inactive; inhibition (Human alphaherpesvirus 1 [11]): inactive
CCOP(=O)(OCC)[C@H]1C[C@H](C(=O)Nc2ccc(OC)c(OC)c2)ON1C (mixture of isomers)	Non-toxic	inactive	inactive	inactive	Non-toxic	inactive	inactive	inactive	inactive	inactive	inactive	Non-toxic	inactive	Non-toxic	Non-toxic	inactive	inactive	inactive	inactive	inactive	inhibition (Human alphaherpesvirus 2): inactive; inhibition [10]: inactive; inhibition (Human alphaherpesvirus 1 [11]): inactive
CCOP(=O)(OCC)[C@H]1C[C@H](C(=O)Nc2cc(OC)c(OC)c(OC)c2)ON1C (mixture of isomers)	Non-toxic	inactive	inactive	inactive	Non-toxic	inactive	inactive	inactive	inactive	inactive	inactive	Non-toxic	inactive	Non-toxic	Non-toxic	inactive	inactive	inactive	inactive	inactive	inhibition (Human alphaherpesvirus 2): inactive; inhibition [10]: inactive; inhibition (Human alphaherpesvirus 1 [11]): inactive
CCOP(=O)(OCC)[C@H]1C[C@H](C(=O)Nc2cc(OC)c(OC)cc2C#N)ON1C (mixture of isomers)	Non-toxic	inactive	inactive	inactive	Non-toxic	inactive	inactive	inactive	inactive	inactive	inactive	Non-toxic	inactive	Non-toxic	Non-toxic	inactive	inactive	inactive	inactive	inactive	inhibition (Human alphaherpesvirus 2): inactive; inhibition [10]: inactive; inhibition (Human alphaherpesvirus 1 [11]): inactive
CCOP(=O)(OCC)[C@@H]1C[C@H](C(=O)Nc2cc(OC)c(OC)cc2C#N)ON1C (mixture of isomers)	Non-toxic	inactive	inactive	inactive	Non-toxic	inactive	inactive	inactive	inactive	inactive	inactive	Non-toxic	inactive	Non-toxic	Non-toxic	inactive	inactive	inactive	inactive	inactive	inhibition (Human alphaherpesvirus 2): inactive; inhibition [10]: inactive; inhibition (Human alphaherpesvirus 1 [11]): inactive
CCOP(=O)(OCC)[C@H]1C[C@H](C(=O)Nc2cc(OC)c(OC)cc2C(C)=O)ON1C (mixture of isomers)	Non-toxic	inactive	inactive	inactive	Non-toxic	inactive	inactive	inactive	inactive	inactive	inactive	Non-toxic	inactive	Non-toxic	Non-toxic	inactive	inactive	inactive	inactive	inactive	inhibition (Human alphaherpesvirus 2): inactive; inhibition [10]: inactive; inhibition (Human alphaherpesvirus 1 [11]): inactive
CCOP(=O)(OCC)[C@@H]1C[C@H](C(=O)Nc2cc(OC)c(OC)cc2C(C)=O)ON1C (mixture of isomers)	Non-toxic	inactive	inactive	inactive	Non-toxic	inactive	inactive	inactive	inactive	inactive	inactive	Non-toxic	inactive	Non-toxic	Non-toxic	inactive	inactive	inactive	inactive	inactive	inhibition (Human alphaherpesvirus 2): inactive; inhibition [10]: inactive; inhibition (Human alphaherpesvirus 1 [11]): inactive
